Calls of active or inactive are those of the source. No cut-off for these calls is given here.
Legend:
Cytochrome P450 3A4 = Cytochrome P450 3A4 (Homo sapiens, UniProt P08684); assay: Inhibition of CYP3A4 (unknown origin); assay type: ADME
[1] = Half life in monkey liver microsomes; assay type: ADME, Macaca mulatta, Microsome; conditions: rhesus monkey
Mus musculus [2] = assay: Induction of lymphopenia in Balb/c mouse assessed as reduction of circulating lymphocytes at 10 mg/kg, po measured after 24 hrs relative to control; assay type: functional
Method in brief: (§1)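 Single oral dose to Balb/c mice in PEG300 vehicle, as solution or suspension; vehicle-only group as control. Retro-orbital bleeds at 4 h and 24 h. Lymphocyte counts read on a hematology analyzer. Expressed as % reduction of circulating lymphocytes versus the vehicle group at each time. Group means, n = 3–4 per group.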

[3] = Drug metabolism in orally dosed Balb/c mouse assessed as phosphate metabolite to parent AUC (0-24 hrs) ratio at after 24 hrs; assay type: ADME, organism-based; conditions: in vivo, po
Mus musculus [4] = assay: Suppression of experimental autoimmune-encephalomyelositis in MOG peptide induced C57BL/6 mouse EAE chronic model assessed as improvement in clinical scores at 0.5 mg/kg, po dosed every other day relative to control; assay type: functional
Method in brief: (§2)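 C57BL/6 female mice, 6–8 weeks, n=10 per group, immunized subcutaneously with MOG35-55 emulsified 1:1 in incomplete Freund's adjuvant plus M. tuberculosis H37RA. Oral dosing from day 1, every other day or daily as stated. Clinical scores graded up to 5 (death) and averaged per group. At termination, lumbar spinal cord taken for formalin fixation and paraffin sections stained with H&E and Luxol Fast Blue. Groups compared by one-way ANOVA with Tukey post test.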

[5] = Half life in mouse; assay type: ADME, organism-based; conditions: in vivo
Mus musculus [6] = assay: Induction of lymphopenia in orally dosed Balb/c mouse assessed as reduction of circulating lymphocytes measured after 24 hrs relative to control; assay type: functional, organism-based; method in brief: as §1
Mus musculus [7] = assay: Suppression of experimental autoimmune-encephalomyelositis in MOG peptide induced C57BL/6 mouse EAE chronic model assessed as reduction in central nervous system damage at 0.5 to 4 mg/kg, po dosed every other day by hematoxylin and eosin staining based histological analysis relative to control; assay type: functional, organism-based; conditions: dose 0.5-4 mg/kg; method in brief: as §2
[8] = Inhibition of sodium channel (unknown origin) assessed as reduction in Na+ flux; set-up: species or system Homo sapiens
Cytochrome P450 2C9 = Cytochrome P450 2C9 (Homo sapiens, UniProt P11712); assay: Inhibition of CYP2C9 (unknown origin); assay type: ADME
Cytochrome P450 2C9, sequence (P11712 whole entry): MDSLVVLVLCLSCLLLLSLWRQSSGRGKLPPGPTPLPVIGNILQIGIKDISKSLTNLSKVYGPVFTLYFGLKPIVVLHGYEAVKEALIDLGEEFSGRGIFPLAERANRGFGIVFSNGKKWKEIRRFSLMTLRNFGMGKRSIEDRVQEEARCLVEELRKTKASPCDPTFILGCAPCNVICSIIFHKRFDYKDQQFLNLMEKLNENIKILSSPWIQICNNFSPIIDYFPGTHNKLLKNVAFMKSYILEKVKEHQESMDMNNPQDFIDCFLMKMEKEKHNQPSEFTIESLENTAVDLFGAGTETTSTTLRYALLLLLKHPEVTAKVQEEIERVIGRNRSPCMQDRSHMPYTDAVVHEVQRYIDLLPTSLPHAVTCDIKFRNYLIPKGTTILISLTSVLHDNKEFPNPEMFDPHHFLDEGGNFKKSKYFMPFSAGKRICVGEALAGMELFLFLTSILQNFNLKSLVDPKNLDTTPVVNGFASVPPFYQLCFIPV

Mus musculus [9] = assay: Induction of lymphopenia in Balb/c mouse assessed as reduction of circulating lymphocytes at 1 mg/kg, po measured after 4 hrs relative to control; assay type: functional; method in brief: as §1
Cytochrome P450 2C19 = Cytochrome P450 2C19 (Homo sapiens, UniProt P33261); assay: Inhibition of CYP2C19 (unknown origin); assay type: ADME
Cytochrome P450 2C19, sequence (P33261 whole entry): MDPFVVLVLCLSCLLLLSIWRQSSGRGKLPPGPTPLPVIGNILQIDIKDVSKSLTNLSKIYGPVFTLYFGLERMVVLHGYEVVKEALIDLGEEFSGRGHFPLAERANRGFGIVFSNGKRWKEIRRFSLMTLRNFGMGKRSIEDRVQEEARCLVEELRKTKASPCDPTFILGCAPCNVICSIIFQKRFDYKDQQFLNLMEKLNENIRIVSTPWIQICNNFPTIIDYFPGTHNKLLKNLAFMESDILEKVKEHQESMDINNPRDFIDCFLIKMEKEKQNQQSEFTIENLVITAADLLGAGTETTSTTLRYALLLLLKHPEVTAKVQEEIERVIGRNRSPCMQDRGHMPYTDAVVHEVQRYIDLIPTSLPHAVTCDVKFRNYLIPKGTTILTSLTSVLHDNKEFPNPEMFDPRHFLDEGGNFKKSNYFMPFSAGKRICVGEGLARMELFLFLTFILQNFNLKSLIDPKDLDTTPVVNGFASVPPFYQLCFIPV

Mus musculus [10] = assay: Induction of lymphopenia in Balb/c mouse assessed as reduction of circulating lymphocytes at 30 mg/kg, po measured after 24 hrs relative to control; assay type: functional; method in brief: as §1
Mus musculus [11] = assay: Induction of lymphopenia in Balb/c mouse assessed as reduction of circulating lymphocytes at 10 mg/kg, po measured after 4 hrs relative to control; assay type: functional; method in brief: as §1
[12] = Unbound fraction in human plasma; assay type: ADME, cell-free
Mus musculus [13] = assay: Induction of lymphopenia in Balb/c mouse assessed as reduction of circulating lymphocytes at 0.5 mg/kg, po measured after 4 hrs relative to control; assay type: functional; method in brief: as §1
Mus musculus [14] = assay: Suppression of experimental autoimmune-encephalomyelositis in MOG peptide induced C57BL/6 mouse EAE chronic model assessed as improvement in clinical scores at 4 mg/kg, po dosed every other day relative to control; assay type: functional; method in brief: as §2
Mus musculus [15] = assay: Induction of lymphopenia in Balb/c mouse assessed as reduction of circulating lymphocytes at 0.5 mg/kg, po measured after 24 hrs relative to control; assay type: functional; method in brief: as §1
[16] = Unbound fraction in cynomolgus monkey plasma; assay type: ADME, cell-free, Macaca fascicularis
[17] = Unbound fraction in mouse plasma; assay type: ADME, cell-free
Cytochrome P450 2D6 = Cytochrome P450 2D6 (Homo sapiens, UniProt P10635); assay: Inhibition of CYP2D6 (unknown origin); assay type: ADME
Cytochrome P450 2D6, sequence (P10635 whole entry): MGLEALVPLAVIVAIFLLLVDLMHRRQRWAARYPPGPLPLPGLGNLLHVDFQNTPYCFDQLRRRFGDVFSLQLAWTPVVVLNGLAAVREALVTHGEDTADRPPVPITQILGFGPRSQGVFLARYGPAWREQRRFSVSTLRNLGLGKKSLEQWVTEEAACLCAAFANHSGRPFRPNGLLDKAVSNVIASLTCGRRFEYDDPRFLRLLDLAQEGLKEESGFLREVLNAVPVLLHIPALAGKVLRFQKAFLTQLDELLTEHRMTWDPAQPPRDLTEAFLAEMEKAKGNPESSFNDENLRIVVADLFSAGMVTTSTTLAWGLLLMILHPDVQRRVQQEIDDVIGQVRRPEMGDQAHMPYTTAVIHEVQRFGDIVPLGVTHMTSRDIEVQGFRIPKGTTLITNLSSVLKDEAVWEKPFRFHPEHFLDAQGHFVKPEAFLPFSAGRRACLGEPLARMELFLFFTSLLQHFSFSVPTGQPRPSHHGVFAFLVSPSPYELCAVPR

[18] = Half life in rat liver microsomes; assay type: ADME, Microsome
[19] = Half life in mouse liver microsomes; assay type: ADME, Microsome
hERG (KCNH2) = hERG (KCNH2) (Homo sapiens, UniProt Q12809); assay: Inhibition of human ERG expressed in HEK293 cells assessed as inhibition of peak tail current at 0.3 uM by patch clamp analysis; assay type: cell-based; conditions: HEK293 cells expressing human ERG
hERG (KCNH2), sequence (Q12809 whole entry): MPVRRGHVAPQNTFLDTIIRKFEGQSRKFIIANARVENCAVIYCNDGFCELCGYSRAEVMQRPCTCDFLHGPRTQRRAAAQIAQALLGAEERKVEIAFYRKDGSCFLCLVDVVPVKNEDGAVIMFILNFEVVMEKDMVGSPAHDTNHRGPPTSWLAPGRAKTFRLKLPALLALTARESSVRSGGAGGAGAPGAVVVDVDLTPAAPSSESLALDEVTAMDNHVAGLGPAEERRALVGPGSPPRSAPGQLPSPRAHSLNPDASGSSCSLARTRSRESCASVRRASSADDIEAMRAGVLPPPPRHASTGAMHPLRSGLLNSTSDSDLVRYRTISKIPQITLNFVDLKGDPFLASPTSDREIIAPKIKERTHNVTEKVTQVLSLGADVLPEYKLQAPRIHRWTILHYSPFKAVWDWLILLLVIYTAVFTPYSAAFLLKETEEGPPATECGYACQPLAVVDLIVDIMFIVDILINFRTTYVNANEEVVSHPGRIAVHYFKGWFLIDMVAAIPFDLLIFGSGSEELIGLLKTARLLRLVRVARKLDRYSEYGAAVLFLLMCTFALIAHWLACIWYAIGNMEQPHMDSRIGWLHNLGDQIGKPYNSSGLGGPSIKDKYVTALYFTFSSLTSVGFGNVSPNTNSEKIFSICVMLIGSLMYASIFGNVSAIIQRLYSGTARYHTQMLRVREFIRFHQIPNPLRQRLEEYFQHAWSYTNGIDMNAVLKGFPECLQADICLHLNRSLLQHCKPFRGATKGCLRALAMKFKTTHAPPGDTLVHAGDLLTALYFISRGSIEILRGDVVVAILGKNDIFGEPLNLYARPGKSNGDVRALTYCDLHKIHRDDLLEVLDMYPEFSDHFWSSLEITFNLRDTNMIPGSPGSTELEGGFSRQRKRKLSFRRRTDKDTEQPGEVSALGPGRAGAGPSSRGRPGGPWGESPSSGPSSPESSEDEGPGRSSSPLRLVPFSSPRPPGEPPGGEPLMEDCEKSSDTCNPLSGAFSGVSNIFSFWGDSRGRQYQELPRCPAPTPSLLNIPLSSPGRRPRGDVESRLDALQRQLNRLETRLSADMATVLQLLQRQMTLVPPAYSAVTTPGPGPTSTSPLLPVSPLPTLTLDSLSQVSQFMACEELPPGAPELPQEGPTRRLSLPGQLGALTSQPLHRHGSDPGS
Method in brief: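 Whole-cell patch clamp on HEK293 cells stably expressing the cloned hERG α subunit, in aqueous buffer pH 7.4 at room temperature. Test pulses at 0.05 Hz stepped from holding to +20 mV for 2 s. Tail currents evoked by a subsequent voltage step. Inhibition measured on peak tail current.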

Mus musculus [20] = assay: Induction of lymphopenia in Balb/c mouse assessed as reduction of circulating lymphocytes at 30 mg/kg, po measured after 4 hrs relative to control; assay type: functional; method in brief: as §1
Cytochrome P450 2C8 = biological target: T1, Cytochrome P450 2C8 (Homo sapiens, UniProt P10632); assay: Inhibition of CYP2C8 (unknown origin); assay type: ADME
T1 sequence (P10632 whole entry): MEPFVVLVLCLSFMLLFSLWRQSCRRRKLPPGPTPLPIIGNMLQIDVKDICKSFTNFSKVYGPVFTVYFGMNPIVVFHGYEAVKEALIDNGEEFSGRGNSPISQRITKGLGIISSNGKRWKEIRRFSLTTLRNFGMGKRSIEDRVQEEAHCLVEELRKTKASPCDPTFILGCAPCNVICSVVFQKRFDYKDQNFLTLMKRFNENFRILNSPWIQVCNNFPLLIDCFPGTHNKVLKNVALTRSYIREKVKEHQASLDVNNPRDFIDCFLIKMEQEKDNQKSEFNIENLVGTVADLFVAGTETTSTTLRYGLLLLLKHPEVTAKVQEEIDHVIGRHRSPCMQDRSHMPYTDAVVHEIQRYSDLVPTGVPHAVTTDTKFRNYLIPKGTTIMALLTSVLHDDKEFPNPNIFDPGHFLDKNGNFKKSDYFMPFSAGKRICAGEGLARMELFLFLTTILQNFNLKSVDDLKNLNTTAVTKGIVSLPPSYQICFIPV

Mus musculus [21] = assay: Suppression of experimental autoimmune-encephalomyelositis in MOG peptide induced C57BL/6 mouse EAE chronic model assessed as improvement in clinical scores at 0.5 to 4 mg/kg, po dosed every other day; assay type: functional, organism-based; conditions: dose 0.5-4 mg/kg; method in brief: as §2
[22] = Half life in human liver microsomes; assay type: ADME, Microsome
[23] = Unbound fraction in rat plasma; assay type: ADME, cell-free
[24] = Unbound fraction in dog plasma; assay type: ADME, cell-free, Canis lupus familiaris
[25] = biological target: T2, Sphingosine 1-phosphate receptor 3 (Homo sapiens, UniProt Q99500); assay: Agonist activity at human S1P3 expressed in EDG3-Ga15-bla HEK293T cells incubated for 45 mins by scintillation counting based [35S]GTP-gamma-S binding assay relative to control; assay type: cell membranes, Cell membrane
T2 sequence (Q99500 whole entry): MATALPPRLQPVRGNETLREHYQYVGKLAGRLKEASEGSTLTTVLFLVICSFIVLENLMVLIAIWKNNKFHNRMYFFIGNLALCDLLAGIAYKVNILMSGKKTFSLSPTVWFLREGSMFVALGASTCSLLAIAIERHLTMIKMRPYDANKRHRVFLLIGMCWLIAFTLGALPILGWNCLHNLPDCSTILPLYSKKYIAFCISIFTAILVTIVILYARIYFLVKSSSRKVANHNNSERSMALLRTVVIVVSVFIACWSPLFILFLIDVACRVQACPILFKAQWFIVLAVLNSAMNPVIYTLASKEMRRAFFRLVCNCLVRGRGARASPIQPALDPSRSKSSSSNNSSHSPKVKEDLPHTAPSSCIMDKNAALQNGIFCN
Method in brief: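 Membranes from EDG3-Ga15-bla HEK293T cells, 3 μg protein/well, mixed with compound in 3-fold dilution series. Room temperature, 45 min. Filter capture, water washes, scintillation counting. EC50 taken at 50% of each compound's own Ymax.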

[26] = biological target: T2, Sphingosine 1-phosphate receptor 3; assay: Antagonist activity at human S1P3 expressed in EDG3-Ga15-bla HEK293T cells incubated for 45 mins by scintillation counting based [35S]GTP-gamma-S binding assay relative to control; assay type: cell membranes, Cell membrane
[27] = biological target: Sphingosine 1-phosphate receptor 1 (Homo sapiens, UniProt P21453); assay: Agonist activity at human S1P1 in HLE cell membranes incubated for 45 mins by scintillation counting based [35S]GTP-gamma-S binding assay; set-up: species or system Cell membrane
Sphingosine 1-phosphate receptor 1, sequence (P21453 whole entry): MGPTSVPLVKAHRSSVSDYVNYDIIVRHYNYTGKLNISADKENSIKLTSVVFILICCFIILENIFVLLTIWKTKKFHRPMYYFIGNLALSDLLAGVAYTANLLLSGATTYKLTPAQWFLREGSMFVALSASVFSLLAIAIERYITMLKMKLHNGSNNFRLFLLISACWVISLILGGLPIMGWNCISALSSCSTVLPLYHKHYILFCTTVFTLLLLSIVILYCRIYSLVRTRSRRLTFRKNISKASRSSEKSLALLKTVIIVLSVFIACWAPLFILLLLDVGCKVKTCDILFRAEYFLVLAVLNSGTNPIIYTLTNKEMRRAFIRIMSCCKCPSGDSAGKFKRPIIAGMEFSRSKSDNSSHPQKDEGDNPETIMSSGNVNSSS

Cerebellum [28] = assay: Induction of remyelination in lysophosphatidylcholine-induced demyelination in CD1 mouse organotypic cerebellar slice assessed as myelination index level at 0.01 to 10 nM incubated for 7 days by immunohistochemistry based three-dimensional brain cell culture assay (reference value: 50%); assay type: functional; conditions: dose 0.01-10 nM, time 7 day
Method in brief: (§3)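 Cerebellum from P1-2 CD1 mouse pups cut into 350 μm parasagittal slices. Cultured on inserts at 36–37 °C, 5% CO2, in MEM/horse serum/EBSS/glucose medium for 13 days. Demyelination with 0.5 mg/ml LPC overnight, then 24 h in medium, then 7 days of treatment. Slices immunostained for MBP and CBD and imaged by confocal at ×40. Myelination index = CBD+MBP double-stained area divided by CBD single-stained area. ANOVA with Dunnett test.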

Cerebellum [29] = assay: Induction of remyelination in lysophosphatidylcholine-induced demyelination in CD1 mouse organotypic cerebellar slice assessed as promotion of Purkinje cell axonal remyelination at 0.01 to 10 nM incubated for 7 days by immunohistochemistry based three-dimensional brain cell culture assay; assay type: functional, tissue-based; conditions: dose 0.01-10 nM, time 7.0 day; method in brief: as §3
Cerebellum [30] = assay: Induction of remyelination in lysophosphatidylcholine-induced demyelination in CD1 mouse organotypic cerebellar slice at 0.01 to 10 nM incubated for 7 days by immunohistochemistry based three-dimensional brain cell culture assay; assay type: functional, tissue-based; conditions: dose 0.01-10 nM, time 7.0 day; method in brief: as §3

Cytochrome P450 3A4, sequence (P08684 whole entry): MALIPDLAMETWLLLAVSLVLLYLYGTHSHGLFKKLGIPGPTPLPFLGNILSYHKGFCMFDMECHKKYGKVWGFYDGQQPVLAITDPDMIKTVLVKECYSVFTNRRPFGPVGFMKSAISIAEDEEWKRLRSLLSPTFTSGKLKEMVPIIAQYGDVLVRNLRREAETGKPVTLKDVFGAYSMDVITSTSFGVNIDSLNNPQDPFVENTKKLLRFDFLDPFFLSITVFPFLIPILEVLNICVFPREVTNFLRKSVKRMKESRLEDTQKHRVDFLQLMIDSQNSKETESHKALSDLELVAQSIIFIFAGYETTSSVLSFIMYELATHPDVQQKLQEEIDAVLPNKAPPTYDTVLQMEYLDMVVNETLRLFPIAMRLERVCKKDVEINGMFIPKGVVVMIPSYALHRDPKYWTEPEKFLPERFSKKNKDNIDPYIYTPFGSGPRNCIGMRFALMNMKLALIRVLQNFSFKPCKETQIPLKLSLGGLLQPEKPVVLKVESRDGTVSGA

## CCCCCC[C@@H]1CCc2cc([C@H]3CC[C@](N)(CO)C3)ccc2C1 [BMS-986104]
Cytochrome P450 3A4
  IC50: 19 µM
[1]
  half-life: 2 h
Mus musculus [2]
  inhibition in vivo at 10 mg/kg: 90%
[3]
  Ratio: 0.51
Mus musculus [4]
  Activity: 33%
[5]
  half-life: 98 h
Mus musculus [6]
  Activity: Dose-dependent effect
Mus musculus [7]
  Activity: Active
[8]
  IC50: > 80 µM
Cytochrome P450 2C9
  IC50: > 20 µM
Mus musculus [9]
  inhibition in vivo at 1 mg/kg: 52%
Cytochrome P450 2C19
  IC50: > 20 µM
Mus musculus [10]
  inhibition in vivo at 30 mg/kg: 90%
Mus musculus [11]
  inhibition in vivo at 10 mg/kg: 80%
[12]
  Fu: < 1%
Mus musculus [13]
  inhibition in vivo at 0.5 mg/kg: 52%
Mus musculus [14]
  Activity: 55%
Mus musculus [15]
  inhibition in vivo at 0.5 mg/kg: 68%
[16]
  Fu: < 1%
[17]
  Fu: < 1%
Cytochrome P450 2D6
  IC50: > 20 µM
[18]
  half-life: 2 h
[19]
  half-life: 2 h
hERG (KCNH2)
  inhibition at 0.3 µM: 36%
Mus musculus [20]
  inhibition in vivo at 30 mg/kg: 88%
Cytochrome P450 2C8
  IC50: 5 µM
Mus musculus [21]
  Activity: Dose-dependent effect
[22]
  half-life: 1.78 h
[23]
  Fu: < 1%
[24]
  Fu: < 1%

## CCCCCC[C@H]1CCc2cc([C@H]3CC[C@](N)(COP(=O)(O)O)C3)ccc2C1
Mus musculus [6]
  EC50: 0.035 µM
[25]
  EC50: > 1 µM
[26]
  IC50: > 1 µM
[27]
  EC50: 0.06 µM

## CCCCCC[C@H]1CCc2cc([C@H]3CC[C@](N)(CO)C3)ccc2C1
[3]
  Ratio: 0.57
Mus musculus [10]
  inhibition in vivo at 30 mg/kg: 84%
Mus musculus [13]
  inhibition in vivo at 0.5 mg/kg: 21%
Mus musculus [20]
  inhibition in vivo at 30 mg/kg: 66%

## CCCCCC[C@@H]1CCc2cc([C@H]3CC[C@](N)(COP(=O)(O)O)C3)ccc2C1
Cerebellum [28]
  Activity: 100%
Cerebellum [29]
  Activity: Active
[25]
  EC50: > 1 µM
[26]
  IC50: > 1 µM
[27]
  EC50: 0.0064 µM
Cerebellum [30]
  Activity: Active

Source: ChEMBL document CHEMBL4715806, “Asymmetric Hydroboration Approach to the Scalable Synthesis of ((1R,3S)-1-Amino-3-((R)-6-hexyl-5,6,7,8-tetrahydronaphthalen-2-yl)cyclopentyl)methanol (BMS-986104) as a Potent S1P Receptor Modulator” (J Med Chem, 2016)
